Compound activity as filed in PubChem BioAssay.
An excerpt weighted towards active compounds, which were near 2.5% of everything screened.
SENP8 block-1 – inhibitors of human SENP8 protease | Q96LD8 | inhibition, % at 20 µM | 0.64% of 360,000 active | recombinant SENP8, Nedd8 substrate fluorescence; in the data active = inhibition mostly above about 40%, no sharp cut-off; inactive = mostly below about 27%
Target sequence (Q96LD8 whole entry, looked up): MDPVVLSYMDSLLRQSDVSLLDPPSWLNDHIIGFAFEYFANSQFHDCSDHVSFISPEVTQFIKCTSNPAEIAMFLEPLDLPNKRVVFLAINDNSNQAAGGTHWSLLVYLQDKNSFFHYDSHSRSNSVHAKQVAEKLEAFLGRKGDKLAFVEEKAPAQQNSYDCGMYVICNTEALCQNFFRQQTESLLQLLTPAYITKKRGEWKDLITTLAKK
SENP1 FRET inh – inhibitors of human SENP1 SUMO protease catalytic domain; Q9P0U3; recombinant SENP1 catalytic domain, CyPet-SUMO1-YPet FRET cleavage; inhibition, % at 10 µM; 0.21% of 360,000 active;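 active = inhibition at least 30% at 10 µM, raw YFP signal under a set limit, fluorescence ratio 0.5 to 1.5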;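 note: 0% = enzyme with DMSO and 100% = no enzyme wells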
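Test system: human SENP1 catalytic domain; medium: Tris pH 8 buffer plus EDTA, NaCl, BME, BSA, NP40, catalase; incubation: 50 min reaction at room temperature; technique: FRET, CFP and YFP emission; controls: no-enzyme low control and enzyme-plus-DMSO high control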
SENP6 block – inhibitors of human SENP6 protease | Recombinant SENP6 catalytic domain, aminoluciferin luminescence | AID 2599 | inhibition, % at 10 µM | 1.8% of 330,000 active;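 active = inhibition above about 50% at the single tested dose, limit read from the data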;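 note: plate controls were DMSO wells with enzyme for no effect and DMSO wells lacking enzyme for full effect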
SENP8 block-2 – SENP8 protease inhibition; purified SENP8, Z-RLRGG-aminoluciferin cleavage, luminescence; inhibition, % at 10 µM; 1.2% of 330,000 active; in the data active = inhibition above about 50%
SENP7 inh – SENP7 protease inhibition; recombinant SENP7, Z-RLRGG-aminoluciferin luminescence, 40 min; 1.5% of 330,000 active; Q9BQF6; inhibition, % at 5 µM;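 active = inhibition above about 50% at the single test dose, limit read from the data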;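 note: plate controls were DMSO with enzyme for no effect and no enzyme buffer wells for full effect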
SENP8 confirm – human SENP8 inhibition, confirmed; shares compounds with SENP7 inh; Recombinant SENP8, Z-RLRGG-aminoluciferin luminescence, 60 min; inhibition, % at 12.5 µM; 40% of 6,200 active; AID 488912;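 active = mean inhibition across replicates above about 50%, limit read from the data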
SENP6 conf – confirmation of human SENP6 protease inhibitors; shares compounds with SENP7 inh; recombinant SENP6, Z-RLRGG-aminoluciferin luminescence; inhibition, % at 12.5 µM; 58% of 6,200 active
SENP7 conf – human SENP7 inhibition, confirmed; 69% of 6,200 active; shares compounds with SENP7 inh; AID 488917; recombinant SENP7, Z-RLRGG-aminoluciferin luminescence, 40 min; inhibition, % at 12.5 µM
Casp3 select – selectivity test for SENP inhibitors: human caspase-3 inhibition; 60% of 6,200 active; purified caspase-3, Z-DEVD-aminoluciferin luminescence, 60 min; shares compounds with SENP7 inh; inhibition, % at 12.5 µM; AID 488918;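 active = mean inhibition above about 50%, limit read from the data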;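 note: plate controls were enzyme with DMSO for no effect and wells without caspase-3 for full effect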
Target sequence (P42574 28-227 limits assumed): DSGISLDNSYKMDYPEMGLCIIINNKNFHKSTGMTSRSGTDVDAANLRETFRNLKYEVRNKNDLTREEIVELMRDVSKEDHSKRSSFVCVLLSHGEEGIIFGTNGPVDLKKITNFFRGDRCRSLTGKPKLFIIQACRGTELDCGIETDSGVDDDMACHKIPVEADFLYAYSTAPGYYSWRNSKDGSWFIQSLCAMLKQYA
SENP luc ctr – counter-screen for SENP inhibitors: luminescence interference | shares compounds with SENP7 inh | inhibition, % at 12.5 µM | 39% of 6,200 active | Pre-incubated SENP8/Z-RLRGG-aminoluciferin, luciferase luminescence interference;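 active = mean inhibition above about 50% when retested at one dose, limit read from the data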;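 note: plate controls were DMSO wells with completed reaction for no effect and substrate without enzyme for full effect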
Numbers without * were called inactive.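 Rule for the calls, unless noted: active = mean inhibition above about 50% in the one-dose retest (limit read from the data); inactive = the rest.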

For Cc1ccc(CONC(=O)c2cccc(C)c2)cc1 the results were SENP8 block-1 9, SENP1 FRET inh 3, SENP6 block 65*, SENP8 block-2 34, SENP7 inh 48, SENP8 confirm 46, SENP6 conf 43, SENP7 conf 78*, Casp3 select 77* and SENP luc ctr 56*.
N#C/C(=N/Nc1ccc([N+](=O)[O-])cc1)C(=N)N1CCCCC1 was read as SENP8 block-1 30 and SENP1 FRET inh 13.
`O=C(/C=C/c1ccncc1)c1ccc2c(c1)OCCO2` gave SENP8 block-1 2, SENP1 FRET inh 2, SENP6 block -7, SENP8 block-2 -4 and SENP7 inh 3.
`Cc1c(Cl)cccc1N=C(N)N=C(N)N` gave SENP8 block-1 9, SENP1 FRET inh 4, SENP6 block -3, SENP8 block-2 -6 and SENP7 inh -10.
CCOc1ccccc1C(C(=O)NC1CCCCC1)N(C(=O)c1csnn1)C1CC1 (stereo not given) was read as SENP8 block-1 10, SENP1 FRET inh 1, SENP6 block -10, SENP8 block-2 -2 and SENP7 inh -7.
`CCCCOC(=O)Nc1ccc2c(C)cc(=O)oc2c1` gave SENP8 block-1 -294, SENP1 FRET inh 3, SENP6 block -34, SENP8 block-2 35, SENP7 inh 62*, SENP8 confirm 3, SENP6 conf 3, SENP7 conf 50*, Casp3 select 48 and SENP luc ctr 15.
C1CN(CCN2CCOCC2)CCN1 was read as SENP8 block-1 8, SENP1 FRET inh -1, SENP6 block -1, SENP8 block-2 -4 and SENP7 inh 1.
For O=C1CCN2C=Nc3cccc4ccc1c2c34 the results were SENP8 block-1 inactive, SENP1 FRET inh -20, SENP6 block 69*, SENP8 block-2 59*, SENP7 inh 39, SENP8 confirm -25, SENP6 conf 17, SENP7 conf 6, Casp3 select -5 and SENP luc ctr -5.
Screening CCCSc1nnc(CSc2nc3nc(C)cc(C)n3n2)o1 returned SENP8 block-1 8, SENP1 FRET inh 1, SENP6 block -14, SENP8 block-2 -2 and SENP7 inh -6.
Cc1ccc2c(c1)Cc1nc3ccccc3nc1-2 was read as SENP8 block-1 -300, SENP1 FRET inh -26, SENP6 block 98*, SENP8 block-2 96*, SENP7 inh 100*, SENP8 confirm -5, SENP6 conf 99*, SENP7 conf 103*, Casp3 select 98* and SENP luc ctr 68*.
For CN(C)C(=O)c1ccc(-c2nnc(OCc3nc4ccccc4n3C)c3ccccc23)cc1 the results were SENP8 block-1 15 and SENP1 FRET inh 1.
CN(C)c1ccc(N=Nc2ccc(C(=O)O)cc2)cc1 was read as SENP8 block-1 -22, SENP1 FRET inh 18, SENP6 block 93*, SENP8 block-2 86*, SENP7 inh 87*, SENP8 confirm 89*, SENP6 conf 91*, SENP7 conf 101*, Casp3 select 73* and SENP luc ctr 58*.
O=c1[nH]c(/C=C/c2ccccc2F)nc2ccccc12 was read as SENP8 block-1 inactive, SENP1 FRET inh 0, SENP6 block 92*, SENP8 block-2 83*, SENP7 inh 96*, SENP8 confirm 76*, SENP6 conf 79*, SENP7 conf 89*, Casp3 select 91* and SENP luc ctr 22.
COc1ccc(C(=O)Nc2cc(OC)cc(OC)c2)cc1 was read as SENP8 block-1 15, SENP1 FRET inh 3, SENP6 block 87*, SENP8 block-2 81*, SENP7 inh 89*, SENP8 confirm 86*, SENP6 conf 83*, SENP7 conf 96*, Casp3 select 88* and SENP luc ctr 83*.
`COc1cc(/C=C2\SC(=S)N(NC(=O)c3ccc(O)cc3)C2=O)ccc1O` gave SENP8 block-1 25, SENP1 FRET inh 13, SENP6 block 5, SENP8 block-2 -1 and SENP7 inh 3.
For Cc1ccccc1OC(C)C(=O)Nc1cccnc1 (stereo not given) the results were SENP8 block-1 1, SENP1 FRET inh -1, SENP6 block -7, SENP8 block-2 -3 and SENP7 inh -8.
Cc1ccc(F)c(NC(=S)Nc2cccc3ccccc23)c1 was read as SENP8 block-1 -453, SENP1 FRET inh -15, SENP6 block 88*, SENP8 block-2 83*, SENP7 inh 45, SENP8 confirm 10, SENP6 conf 10, SENP7 conf 1, Casp3 select -5 and SENP luc ctr -3.
`Cc1cc(C)n(CC(O)Cn2c3ccc(Cl)cc3c3cc(Cl)ccc32)c(=O)n1` (stereo not given) gave SENP8 block-1 4, SENP1 FRET inh 5, SENP6 block -9, SENP8 block-2 -7, SENP7 inh 95*, SENP8 confirm 2, SENP6 conf 4, SENP7 conf 7, Casp3 select -2 and SENP luc ctr 2.
`Nc1nc(N)nc(-c2ccc(Cl)c(Cl)c2)n1` gave SENP8 block-1 -456, SENP1 FRET inh 2, SENP6 block 56*, SENP8 block-2 43, SENP7 inh 59*, SENP8 confirm 41, SENP6 conf 38, SENP7 conf 78*, Casp3 select 49 and SENP luc ctr 62*.
CN=C1S/C(=C\c2ccc(N3CCCC3)c(F)c2)C(=O)N1C was read as SENP8 block-1 -61, SENP1 FRET inh -30, SENP6 block 73*, SENP8 block-2 12, SENP7 inh 71*, SENP8 confirm 2, SENP6 conf 6, SENP7 conf 20, Casp3 select 29 and SENP luc ctr 1.
For COc1ccccc1NC(=O)/C=C/c1ccc2c(c1)OCO2 the results were SENP8 block-1 2, SENP1 FRET inh 1, SENP6 block 73*, SENP8 block-2 65*, SENP7 inh 68*, SENP8 confirm 78*, SENP6 conf 75*, SENP7 conf 93*, Casp3 select 73* and SENP luc ctr 36.
